Reference: ChEMBL document CHEMBL1152541, “Staurosporine tethered peptide ligands that target cAMP-dependent protein kinase (PKA): optimization and selectivity profiling” (Bioorg Med Chem, 2009)
Values belong to the compound of their own block, whether it stands above or below them. *1 amine or outer side, *2 acyl side, *3 side chain or, on linkers, in order; H or OH if unused. Where a SMILES comes first, the peptide text is derived from it. Bridges are numbered along the chain shown (N, C = ends). [ ]: non-standard residue; d: D form. The star is where a group is joined. Staurosporine = CO[C@@H]1[C@H](N(C)*)C[C@H]2O[C@]1(C)n1c3ccccc3c3c4c(c5c6ccccc6n2c5c31)C(=O)NC4; Suc = O=C(CCC(=O)[*:2])[*:1]; Dap = NC[C@H](N)C(=O)O; βAla = NCCC(=O)O

Assays:
[1] = molecular target: Focal adhesion kinase 1 (Homo sapiens) (UniProt Q05397); test: Binding affinity to human PTK2 at 500 nM by cell-based competition binding assay relative to control in presence of DTT
[2] = molecular target: Serine/threonine-protein kinase pim-1 (Homo sapiens) (UniProt P11309); test: Ratio of compound to staurosporine binding affinity to human PIM1 in presence of DTT
[3] = molecular target: Mitogen-activated protein kinase 14 (Homo sapiens) (UniProt Q16539); test: Binding affinity to human p38alpha at 500 nM by cell-based competition binding assay relative to control in presence of DTT
[4] = molecular target: Serine/threonine-protein kinase pim-2 (Homo sapiens) (UniProt Q9P1W9); test: Binding affinity to human PIM2 at 500 nM by cell-based competition binding assay relative to control in presence of DTT
[5] = molecular target: Receptor tyrosine-protein kinase erbB-2 (Homo sapiens) (UniProt P04626); test: Binding affinity to human ERBB2 at 500 nM by cell-based competition binding assay relative to control in presence of DTT
Method in brief: (§1)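 Commercial (Ambit) competitive kinase-binding panel of 90 kinases measured the binding profile. Run under reducing conditions of 7.5 mM DTT. Binding is expressed relative to control.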

[6] = molecular target: Glycogen synthase kinase-3 beta (Homo sapiens) (UniProt P49841); test: Ratio of compound to staurosporine binding affinity to human GSK3-beta in presence of DTT
[7] = molecular target: Epidermal growth factor receptor (Homo sapiens) (UniProt P00533); test: Binding affinity to human EGFR at 500 nM by cell-based competition binding assay relative to control in presence of DTT; method in brief: as §1
[8] = molecular target: T1, Aurora kinase A (Homo sapiens) (UniProt O14965); test: Binding affinity to human aurora kinase A at 500 nM by cell-based competition binding assay relative to control in presence of DTT
T1 sequence (whole entry): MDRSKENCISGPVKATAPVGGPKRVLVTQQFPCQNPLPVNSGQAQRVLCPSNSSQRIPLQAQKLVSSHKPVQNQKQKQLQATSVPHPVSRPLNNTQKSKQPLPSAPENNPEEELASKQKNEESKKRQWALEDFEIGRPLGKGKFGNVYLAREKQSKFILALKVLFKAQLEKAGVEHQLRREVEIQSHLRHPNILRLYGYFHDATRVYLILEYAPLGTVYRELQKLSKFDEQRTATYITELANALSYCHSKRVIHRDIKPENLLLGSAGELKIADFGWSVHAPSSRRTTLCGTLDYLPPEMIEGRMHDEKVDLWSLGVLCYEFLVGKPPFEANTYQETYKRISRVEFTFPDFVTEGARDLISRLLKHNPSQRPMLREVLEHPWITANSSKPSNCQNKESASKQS

[9] = molecular target: 3-phosphoinositide-dependent protein kinase 1 (Homo sapiens) (UniProt O15530); test: Ratio of compound to staurosporine binding affinity to PDK1 in presence of DTT
[10] = system: Serine/threonine-protein kinase B-raf (Homo sapiens), P15056 [V600E]; test: Binding affinity to human BRAF V600E mutant at 500 nM by cell-based competition binding assay relative to control in presence of DTT
Method in brief: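 Kinase binding profiling ran on a commercial (Ambit) competitive binding screen against a panel of 90 kinases. The screen used reducing conditions with 7.5 mM DTT. To withstand the DTT, the bivalent ligand was tested as its amide isostere, with the disulfide replaced. A staurosporine derivative carrying a 3 β-alanine linker was run as the reference compound.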

[11] = molecular target: Dual specificity tyrosine-phosphorylation-regulated kinase 1B (Homo sapiens) (UniProt Q9Y463); test: Binding affinity to human DYRK1B at 500 nM by cell-based competition binding assay relative to control in presence of DTT; method in brief: as §1
[12] = molecular target: Vascular endothelial growth factor receptor 2 (Homo sapiens) (UniProt P35968); test: Binding affinity to human VEGFR2 at 500 nM by cell-based competition binding assay relative to control in presence of DTT
[13] = molecular target: Dual specificity tyrosine-phosphorylation-regulated kinase 1B (Homo sapiens) (UniProt Q9Y463); test: Binding affinity to human DYRK1B at 200 nM by cell-based competition binding assay relative to control in presence of DTT; method in brief: as §1
[14] = molecular target: Hepatocyte growth factor receptor (Homo sapiens) (UniProt P08581); test: Binding affinity to human MET at 200 nM by cell-based competition binding assay relative to control in presence of DTT
[15] = molecular target: Angiopoietin-1 receptor (Homo sapiens) (UniProt Q02763); test: Binding affinity to human TIE2 at 50 nM by cell-based competition binding assay relative to control in presence of DTT
[16] = molecular target: MAP kinase-interacting serine/threonine-protein kinase 2 (Homo sapiens) (UniProt Q9HBH9); test: Binding affinity to human MKNK2 at 50 nM by cell-based competition binding assay relative to control in presence of DTT
[17] = molecular target: Hepatocyte growth factor receptor (Homo sapiens) (UniProt P08581); test: Binding affinity to human MET at 50 nM by cell-based competition binding assay relative to control in presence of DTT
[18] = molecular target: Serine/threonine-protein kinase PAK 1 (Homo sapiens) (UniProt Q13153); test: Binding affinity to human PAK1 at 50 nM by cell-based competition binding assay relative to control in presence of DTT
Chain of Serine/threonine-protein kinase PAK 1 (Homo sapiens) (Q13153 whole entry): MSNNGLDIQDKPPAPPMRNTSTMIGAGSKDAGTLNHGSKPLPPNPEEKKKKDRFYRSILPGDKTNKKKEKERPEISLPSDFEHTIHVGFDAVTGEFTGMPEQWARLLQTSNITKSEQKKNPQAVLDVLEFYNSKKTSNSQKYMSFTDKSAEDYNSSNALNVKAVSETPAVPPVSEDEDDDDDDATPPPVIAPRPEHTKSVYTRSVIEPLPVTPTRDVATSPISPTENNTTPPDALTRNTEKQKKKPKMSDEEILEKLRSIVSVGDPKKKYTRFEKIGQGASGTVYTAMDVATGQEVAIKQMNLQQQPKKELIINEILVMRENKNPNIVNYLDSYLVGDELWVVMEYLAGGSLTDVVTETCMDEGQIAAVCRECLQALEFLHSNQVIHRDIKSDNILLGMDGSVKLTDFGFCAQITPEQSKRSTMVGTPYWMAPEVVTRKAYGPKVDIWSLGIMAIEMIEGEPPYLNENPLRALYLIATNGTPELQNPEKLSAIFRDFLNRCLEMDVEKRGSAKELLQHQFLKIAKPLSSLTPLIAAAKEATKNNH

Chain of Dual specificity tyrosine-phosphorylation-regulated kinase 1B (Homo sapiens) (Q9Y463 whole entry, looked up): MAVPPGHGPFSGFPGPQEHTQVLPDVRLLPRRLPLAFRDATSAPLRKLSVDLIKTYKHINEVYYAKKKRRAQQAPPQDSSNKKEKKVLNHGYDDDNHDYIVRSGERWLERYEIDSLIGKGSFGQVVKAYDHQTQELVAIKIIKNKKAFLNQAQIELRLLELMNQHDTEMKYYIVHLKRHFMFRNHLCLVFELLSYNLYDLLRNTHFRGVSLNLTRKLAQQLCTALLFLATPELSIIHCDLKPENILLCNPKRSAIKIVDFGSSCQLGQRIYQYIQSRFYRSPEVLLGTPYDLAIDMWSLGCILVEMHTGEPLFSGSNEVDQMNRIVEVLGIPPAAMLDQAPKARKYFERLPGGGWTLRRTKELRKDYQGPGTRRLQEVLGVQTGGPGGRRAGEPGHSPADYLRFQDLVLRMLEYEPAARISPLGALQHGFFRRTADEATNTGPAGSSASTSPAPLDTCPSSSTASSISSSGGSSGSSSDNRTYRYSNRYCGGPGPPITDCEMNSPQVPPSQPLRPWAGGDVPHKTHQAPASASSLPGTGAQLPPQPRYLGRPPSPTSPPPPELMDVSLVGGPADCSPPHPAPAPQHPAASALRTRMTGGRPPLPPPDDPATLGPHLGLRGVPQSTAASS
Chain of Hepatocyte growth factor receptor (Homo sapiens) (P08581 whole entry): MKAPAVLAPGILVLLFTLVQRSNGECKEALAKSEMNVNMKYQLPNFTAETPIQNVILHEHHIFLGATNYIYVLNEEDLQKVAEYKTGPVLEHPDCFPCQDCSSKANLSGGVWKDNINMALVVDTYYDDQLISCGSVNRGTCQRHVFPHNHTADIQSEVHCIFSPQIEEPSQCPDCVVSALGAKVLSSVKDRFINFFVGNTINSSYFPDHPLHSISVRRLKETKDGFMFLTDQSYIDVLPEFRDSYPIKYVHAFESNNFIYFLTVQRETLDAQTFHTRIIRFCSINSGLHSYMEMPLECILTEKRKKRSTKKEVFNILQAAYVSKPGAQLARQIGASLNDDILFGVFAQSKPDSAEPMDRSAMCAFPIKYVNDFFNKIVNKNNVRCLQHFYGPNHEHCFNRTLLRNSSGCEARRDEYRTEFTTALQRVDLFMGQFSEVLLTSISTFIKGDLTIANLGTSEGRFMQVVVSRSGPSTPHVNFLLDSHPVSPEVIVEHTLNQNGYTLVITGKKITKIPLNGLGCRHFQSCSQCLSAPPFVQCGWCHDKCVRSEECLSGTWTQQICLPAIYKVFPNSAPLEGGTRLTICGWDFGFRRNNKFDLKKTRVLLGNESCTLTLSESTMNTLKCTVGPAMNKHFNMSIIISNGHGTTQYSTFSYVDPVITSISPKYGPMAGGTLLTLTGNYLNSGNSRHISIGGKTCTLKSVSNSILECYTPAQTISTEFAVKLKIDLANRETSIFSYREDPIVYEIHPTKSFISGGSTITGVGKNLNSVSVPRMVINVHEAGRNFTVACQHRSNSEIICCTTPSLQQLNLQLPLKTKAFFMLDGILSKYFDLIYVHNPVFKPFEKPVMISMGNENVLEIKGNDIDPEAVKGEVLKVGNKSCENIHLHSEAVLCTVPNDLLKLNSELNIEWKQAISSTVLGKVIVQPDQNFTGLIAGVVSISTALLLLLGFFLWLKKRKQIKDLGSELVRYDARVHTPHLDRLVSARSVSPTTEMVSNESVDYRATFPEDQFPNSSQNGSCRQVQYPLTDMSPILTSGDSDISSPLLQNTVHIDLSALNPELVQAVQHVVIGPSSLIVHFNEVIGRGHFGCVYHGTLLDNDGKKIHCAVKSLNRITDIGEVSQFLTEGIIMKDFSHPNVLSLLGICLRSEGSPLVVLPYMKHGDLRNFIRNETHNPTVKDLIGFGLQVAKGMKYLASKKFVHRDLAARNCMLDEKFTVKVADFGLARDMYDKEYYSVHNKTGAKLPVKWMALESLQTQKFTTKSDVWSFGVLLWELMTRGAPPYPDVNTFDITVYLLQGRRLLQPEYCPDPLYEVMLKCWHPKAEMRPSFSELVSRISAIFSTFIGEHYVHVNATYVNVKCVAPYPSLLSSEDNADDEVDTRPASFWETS
Chain of MAP kinase-interacting serine/threonine-protein kinase 2 (Homo sapiens) (Q9HBH9 whole entry, looked up): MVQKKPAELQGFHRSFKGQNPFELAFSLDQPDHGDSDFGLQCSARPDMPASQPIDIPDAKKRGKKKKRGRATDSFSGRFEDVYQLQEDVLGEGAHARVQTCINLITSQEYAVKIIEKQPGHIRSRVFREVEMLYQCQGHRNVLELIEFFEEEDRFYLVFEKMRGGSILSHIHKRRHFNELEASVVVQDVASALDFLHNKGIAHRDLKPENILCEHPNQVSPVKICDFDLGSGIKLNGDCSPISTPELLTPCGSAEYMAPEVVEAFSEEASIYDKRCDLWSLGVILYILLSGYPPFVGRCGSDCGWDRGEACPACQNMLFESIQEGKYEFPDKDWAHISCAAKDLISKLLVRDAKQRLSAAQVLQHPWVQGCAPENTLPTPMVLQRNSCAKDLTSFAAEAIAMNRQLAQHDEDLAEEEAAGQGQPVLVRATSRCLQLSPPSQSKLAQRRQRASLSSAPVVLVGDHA
Chain of Focal adhesion kinase 1 (Homo sapiens) (Q05397 2-1052 limits assumed): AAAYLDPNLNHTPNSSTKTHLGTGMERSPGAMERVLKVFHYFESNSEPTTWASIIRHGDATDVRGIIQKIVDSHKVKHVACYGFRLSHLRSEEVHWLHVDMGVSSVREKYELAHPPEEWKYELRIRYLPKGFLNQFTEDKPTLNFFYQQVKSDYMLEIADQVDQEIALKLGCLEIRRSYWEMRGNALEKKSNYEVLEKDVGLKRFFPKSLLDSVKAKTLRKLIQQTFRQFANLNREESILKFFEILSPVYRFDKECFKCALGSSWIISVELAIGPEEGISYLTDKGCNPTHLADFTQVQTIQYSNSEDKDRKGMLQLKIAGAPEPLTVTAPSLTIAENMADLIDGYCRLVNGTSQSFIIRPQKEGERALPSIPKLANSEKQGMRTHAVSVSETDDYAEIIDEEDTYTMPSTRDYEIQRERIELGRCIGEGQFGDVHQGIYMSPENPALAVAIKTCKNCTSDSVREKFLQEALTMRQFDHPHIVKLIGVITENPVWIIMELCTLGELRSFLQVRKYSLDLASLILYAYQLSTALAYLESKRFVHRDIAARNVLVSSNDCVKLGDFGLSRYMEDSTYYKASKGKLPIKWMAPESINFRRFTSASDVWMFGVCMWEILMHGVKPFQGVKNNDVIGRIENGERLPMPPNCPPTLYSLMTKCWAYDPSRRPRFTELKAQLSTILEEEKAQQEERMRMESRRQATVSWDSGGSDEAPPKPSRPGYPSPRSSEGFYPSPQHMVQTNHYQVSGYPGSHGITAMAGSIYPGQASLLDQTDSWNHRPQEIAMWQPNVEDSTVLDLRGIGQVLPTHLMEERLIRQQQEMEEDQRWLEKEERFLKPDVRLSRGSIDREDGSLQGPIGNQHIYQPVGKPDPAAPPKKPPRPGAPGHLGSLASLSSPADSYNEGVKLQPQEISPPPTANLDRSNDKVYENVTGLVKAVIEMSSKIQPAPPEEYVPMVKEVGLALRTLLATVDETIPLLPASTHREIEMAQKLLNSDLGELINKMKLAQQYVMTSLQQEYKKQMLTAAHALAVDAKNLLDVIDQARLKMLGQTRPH
Chain of 3-phosphoinositide-dependent protein kinase 1 (Homo sapiens) (O15530 whole entry, looked up): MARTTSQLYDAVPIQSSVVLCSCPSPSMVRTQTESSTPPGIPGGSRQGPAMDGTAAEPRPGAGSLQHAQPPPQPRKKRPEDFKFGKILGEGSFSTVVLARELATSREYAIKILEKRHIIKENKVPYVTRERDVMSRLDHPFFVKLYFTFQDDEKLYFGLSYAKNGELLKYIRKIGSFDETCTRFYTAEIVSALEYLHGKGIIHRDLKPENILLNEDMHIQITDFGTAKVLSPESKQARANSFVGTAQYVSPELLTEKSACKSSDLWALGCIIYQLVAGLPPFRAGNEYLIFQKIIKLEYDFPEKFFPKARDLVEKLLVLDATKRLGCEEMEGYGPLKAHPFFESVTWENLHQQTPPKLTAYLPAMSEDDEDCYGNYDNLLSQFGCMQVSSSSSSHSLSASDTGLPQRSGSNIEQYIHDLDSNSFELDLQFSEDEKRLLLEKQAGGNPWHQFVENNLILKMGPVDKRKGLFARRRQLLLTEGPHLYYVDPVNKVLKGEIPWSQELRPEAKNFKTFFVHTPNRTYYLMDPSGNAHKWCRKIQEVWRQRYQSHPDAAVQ
Chain of Glycogen synthase kinase-3 beta (Homo sapiens) (P49841 whole entry, looked up): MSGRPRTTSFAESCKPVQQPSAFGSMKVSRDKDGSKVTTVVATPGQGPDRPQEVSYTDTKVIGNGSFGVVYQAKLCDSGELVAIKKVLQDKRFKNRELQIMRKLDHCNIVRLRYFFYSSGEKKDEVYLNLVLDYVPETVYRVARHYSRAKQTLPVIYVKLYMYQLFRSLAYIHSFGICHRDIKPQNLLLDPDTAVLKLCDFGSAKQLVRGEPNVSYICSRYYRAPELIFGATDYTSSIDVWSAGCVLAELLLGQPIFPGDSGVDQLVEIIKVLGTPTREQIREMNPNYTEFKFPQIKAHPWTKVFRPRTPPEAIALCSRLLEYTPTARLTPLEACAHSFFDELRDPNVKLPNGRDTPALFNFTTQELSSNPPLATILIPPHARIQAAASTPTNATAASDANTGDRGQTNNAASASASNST

Activity [1]: 65%
Selectivity ratio [2]: 31
Activity [3]: 93%
Activity [4]: 100%
Activity [5]: 95%
Selectivity ratio [6]: 7
Activity [7]: 54%
Activity [8]: 4.2%
Selectivity ratio [9]: 52
Activity [10]: 94%
Activity [11]: 5.6%
Activity [12]: 36%
Compound: CO[C@@H]1[C@H](N(C)C(=O)CCC(=O)NCCC(=O)NCCC(=O)NCCC(N)=O)C[C@H]2O[C@]1(C)n1c3ccccc3c3c4c(c5c6ccccc6n2c5c31)C(=O)NC4

Activity [13]: 14%
Activity [14]: 77%
Compound: CO[C@@H]1[C@H](N(C)C(=O)CCC(=O)NCCC(=O)NCCC(=O)NCCC(=O)NCCC(=O)NCCC(=O)NCCC(=O)NCCC(=O)N[C@H]2CSSC[C@@H](C(=O)NCC(N)=O)NC(=O)CNC(=O)[C@H](Cc3ccccc3)NC(=O)[C@H](C(C)C)NC(=O)[C@H](CCCNC(=N)N)NC(=O)[C@H](Cc3ccccc3)NC(=O)[C@H](C(C)C)NC2=O)C[C@H]2O[C@]1(C)n1c3ccccc3c3c4c(c5c6ccccc6n2c5c31)C(=O)NC4 ({Staurosporine-Suc-βAla-βAla-βAla-βAla-βAla-βAla-βAla}-CVFRVFGCG-NH2; disulfide 1-8)

Activity [15]: 100%
Activity [16]: 100%
Activity [17]: 100%
Activity [18]: 66%
Compound: CO[C@@H]1[C@H](N(C)C(=O)CCC(=O)NCCC(=O)NCCC(=O)NCCC(=O)NCCC(=O)NCCC(=O)NCCC(=O)NCCC(=O)N[C@H]2CNC(=O)C[C@@H](C(N)=O)NC(=O)CNC(=O)[C@H](Cc3ccccc3)NC(=O)[C@H](C(C)C)NC(=O)[C@H](CCCNC(=N)N)NC(=O)[C@H](Cc3ccccc3)NC(=O)[C@H](C(C)C)NC2=O)C[C@H]2O[C@]1(C)n1c3ccccc3c3c4c(c5c6ccccc6n2c5c31)C(=O)NC4 ({Staurosporine-Suc-βAla-βAla-βAla-βAla-βAla-βAla-βAla}-[Dap]VFRVFGD-NH2; lactam 1-8)
